Tests used:
CAL-27 [1] = experiment: Potentiation of 2.5 uM cisplatin-induced toxicity in 1 uM cisplatin resistant human CAL27 cells at 1 uM pretreated for 48 hrs followed by 1 uM cisplatin treatment by MTT assay; format: functional
CAL-27 [2] = experiment: Potentiation of 2.5 uM cisplatin-induced toxicity in 1 uM cisplatin resistant human CAL27 cells at 0.5 uM pretreated for 48 hrs followed by 1 uM cisplatin treatment by MTT assay; format: functional
A2780 [3] = experiment: Potentiation of 20 uM cisplatin-induced toxicity in 5 uM cisplatin resistant human A2780 cells at 0.5 uM pretreated for 48 hrs followed by 5 uM cisplatin treatment by MTT assay; format: functional
KYSE-510 [4] = experiment: Potentiation of 0.75 uM cisplatin-induced toxicity in 0.5 uM cisplatin resistant human KYSE-510 cells at 1.5 uM pretreated for 48 hrs followed by 0.5 uM cisplatin treatment by MTT assay; format: functional
Summary of the method: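 Cisplatin-resistant Kyse510 CisR (derived by weekly cycles of cisplatin over 24−30 weeks), grown in RPMI 1640 with 10% FCS at 37 °C, 5% CO₂. Test agent added 48 h before cisplatin, then 72 h further incubation. Viability by MTT (read at 544/690 nm) relative to untreated control wells. Combination index by Chou−Talalay method. Mean of three experiments.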

Histone deacetylase [5] = experiment: Inhibition of HDAC in cisplatin sensitive human MDA-MB-231 cells after 18 hrs by fluorescence assay; format: cell-based
CAL-27 [6] = experiment: Potentiation of cisplatin-induced toxicity in cisplatin resistant human CAL27 cells at 1 uM pretreated for 48 hrs followed by cisplatin treatment by MTT assay; format: functional
Summary of the method: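 Resistant sublines pretreated 48 h with 1 μM HDAC inhibitor, then cisplatin over a concentration range for 72 h; MTT viability read at 544/690 nm. Cisplatin IC50 from four-parameter logistic fit of pooled data (≥3 experiments, triplicate); shift factor = IC50 of cisplatin alone divided by IC50 of the combination.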

MDA-MB-231 [7] = experiment: Potentiation of 10 uM cisplatin-induced toxicity in 1 uM cisplatin resistant human MDA-MB-231 cells at 1.5 uM pretreated for 48 hrs followed by 1 uM cisplatin treatment by MTT assay; format: functional
KYSE-510 [8] = experiment: Potentiation of 1 uM cisplatin-induced toxicity in 0.5 uM cisplatin resistant human KYSE-510 cells at 1.5 uM pretreated for 48 hrs followed by 0.5 uM cisplatin treatment by MTT assay; format: functional
KYSE-510 [9] = experiment: Potentiation of 1 uM cisplatin-induced toxicity in 0.5 uM cisplatin resistant human KYSE-510 cells at 0.25 uM pretreated for 48 hrs followed by 0.5 uM cisplatin treatment by MTT assay; format: functional
Histone deacetylase [10] = experiment: Inhibition of HDAC in cisplatin resistant human MDA-MB-231 cells after 18 hrs by fluorescence assay; format: cell-based
KYSE-510 [11] = experiment: Potentiation of 0.5 uM cisplatin-induced toxicity in 0.5 uM cisplatin resistant human KYSE-510 cells at 1.5 uM pretreated for 48 hrs followed by 0.5 uM cisplatin treatment by MTT assay; format: functional
KYSE-510 [12] = experiment: Cytotoxicity against cisplatin sensitive human KYSE-510 cells after 72 hrs by MTT assay; format: functional, cell-based; conditions: KYSE-510, 72 h
A2780 [13] = experiment: Potentiation of 5 uM cisplatin-induced toxicity in 5 uM cisplatin resistant human A2780 cells at 0.5 uM pretreated for 48 hrs followed by 5 uM cisplatin treatment by MTT assay; format: functional
[14] = biological target: T1, Protein deacetylase HDAC6 (Homo sapiens, UniProt Q9UBN7); experiment: Inhibition of human HDAC6 by fluorescence assay
T1 sequence (Q9UBN7 whole entry): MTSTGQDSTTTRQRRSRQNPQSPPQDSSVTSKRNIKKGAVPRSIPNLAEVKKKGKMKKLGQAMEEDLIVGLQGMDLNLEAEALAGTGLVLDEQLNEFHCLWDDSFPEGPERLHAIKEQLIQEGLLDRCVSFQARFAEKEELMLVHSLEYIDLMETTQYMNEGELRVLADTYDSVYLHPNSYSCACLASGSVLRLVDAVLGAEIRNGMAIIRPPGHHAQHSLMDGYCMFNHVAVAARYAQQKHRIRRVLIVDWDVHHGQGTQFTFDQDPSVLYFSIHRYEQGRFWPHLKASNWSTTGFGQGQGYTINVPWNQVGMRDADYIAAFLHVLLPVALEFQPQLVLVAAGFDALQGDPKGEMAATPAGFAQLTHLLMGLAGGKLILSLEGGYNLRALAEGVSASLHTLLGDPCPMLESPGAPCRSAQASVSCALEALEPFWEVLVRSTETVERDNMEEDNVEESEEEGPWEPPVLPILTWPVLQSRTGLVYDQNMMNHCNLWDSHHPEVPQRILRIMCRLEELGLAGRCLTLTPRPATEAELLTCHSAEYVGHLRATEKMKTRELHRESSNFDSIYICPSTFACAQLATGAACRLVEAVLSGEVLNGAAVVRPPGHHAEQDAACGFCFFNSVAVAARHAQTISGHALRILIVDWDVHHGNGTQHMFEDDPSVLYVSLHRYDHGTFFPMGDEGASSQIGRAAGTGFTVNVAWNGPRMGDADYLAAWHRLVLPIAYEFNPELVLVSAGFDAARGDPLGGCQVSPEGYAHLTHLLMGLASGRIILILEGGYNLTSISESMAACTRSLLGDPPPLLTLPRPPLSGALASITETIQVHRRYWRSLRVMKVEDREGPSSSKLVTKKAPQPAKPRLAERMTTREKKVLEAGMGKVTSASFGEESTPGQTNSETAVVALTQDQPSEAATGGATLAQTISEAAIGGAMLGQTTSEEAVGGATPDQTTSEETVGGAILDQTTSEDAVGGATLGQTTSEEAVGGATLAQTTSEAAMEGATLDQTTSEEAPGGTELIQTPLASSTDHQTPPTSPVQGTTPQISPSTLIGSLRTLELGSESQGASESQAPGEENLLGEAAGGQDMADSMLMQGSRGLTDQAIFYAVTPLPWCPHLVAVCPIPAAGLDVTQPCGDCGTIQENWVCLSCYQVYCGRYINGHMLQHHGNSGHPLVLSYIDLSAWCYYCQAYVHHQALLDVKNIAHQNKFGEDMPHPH

CAL-27 [15] = experiment: Potentiation of 10 uM cisplatin-induced toxicity in 1 uM cisplatin resistant human CAL27 cells at 1 uM pretreated for 48 hrs followed by 1 uM cisplatin treatment by MTT assay; format: functional
MDA-MB-231 [16] = experiment: Potentiation of 5 uM cisplatin-induced toxicity in 1 uM cisplatin resistant human MDA-MB-231 cells at 1.5 uM pretreated for 48 hrs followed by 1 uM cisplatin treatment by MTT assay; format: functional
CAL-27 [17] = experiment: Potentiation of 45 uM cisplatin-induced toxicity in 1 uM cisplatin resistant human CAL27 cells at 1 uM pretreated for 48 hrs followed by 1 uM cisplatin treatment by MTT assay; format: functional

## Cc1cc(C)cc(C(=O)NOCCCCCC(=O)NO)c1
CAL-27 [1]
  Activity: Dose-dependent effect
  fractional inhibitory concentration index (FICI): 0.38
CAL-27 [2]
  Activity: Dose-dependent effect
A2780 [3]
  Activity: Dose-dependent effect
  fractional inhibitory concentration index (FICI): 0.58
KYSE-510 [4]
  Activity: Dose-dependent effect
  fractional inhibitory concentration index (FICI): 0.05
Histone deacetylase [5]
  IC50: 460 nM
CAL-27 [6]
  Activity: Dose-dependent effect
  fold change (FC): 21.6
MDA-MB-231 [7]
  Activity: Dose-dependent effect
  fractional inhibitory concentration index (FICI): 0.79
KYSE-510 [8]
  Activity: Dose-dependent effect
  fractional inhibitory concentration index (FICI): 0.05
KYSE-510 [9]
  Activity: Dose-dependent effect
  fractional inhibitory concentration index (FICI): 0.13
Histone deacetylase [10]
  IC50: 410 nM
KYSE-510 [11]
  Activity: Dose-dependent effect
  fractional inhibitory concentration index (FICI): 0.06
KYSE-510 [12]
  IC50: 2960 nM
A2780 [13]
  Activity: Dose-dependent effect
  fractional inhibitory concentration index (FICI): 0.73
[14]
  IC50: 55.7 nM
CAL-27 [15]
  Activity: Dose-dependent effect
  fractional inhibitory concentration index (FICI): 0.24
MDA-MB-231 [16]
  Activity: Dose-dependent effect
  fractional inhibitory concentration index (FICI): <0.2
CAL-27 [17]
  Activity: Dose-dependent effect
  fractional inhibitory concentration index (FICI): 0.27

From ChEMBL document CHEMBL2311425, “Histone deacetylase (HDAC) inhibitors with a novel connecting unit linker region reveal a selectivity profile for HDAC4 and HDAC5 with improved activity against chemoresistant cancer cells” (J Med Chem, 2013)
